An excerpt weighted towards active compounds, which were near 2.1% of everything screened.
ARNT TACC3 PPI = disruptors of human ARNT/TACC3 interaction; AlphaScreen His-ARNT PAS-B/GST-TACC3 binding, luminescence; TACC3 fragment carries E629A point mutation; inhibition, % at 9.99 µM; 390,000 compounds, 0.66% hits; AID 623870;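 active = mean inhibition of replicates at least 50% and at least half of replicates each reaching 50%; inconclusive = half or more replicates reach 50% but mean below 50%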;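 note: 0% = complete ARNT plus TACC3 wells and 100% = ARNT alone without TACC3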
ERp5 inh = ERp5 (human) disulfide isomerase inhibition; ERp5 insulin aggregation, absorbance 650 nm, 90 min; inhibition, % at 9.99 µM; Q15084; 350,000 compounds, 0.05% hits; AID 651711;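 active = mean replicate inhibition above about 25%, with every replicate also reaching it, limit read from the data, passing the limit was not always enough; inconclusive = only one of those two criteria met; inactive = neither criterion met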
FGF22 binding = FGF22 (human) thermal shift binding; recombinant FGF22 thermal shift, SYPRO orange fluorescence; percent of sucrose octasulfate shift, DMSO zero; AID 651658; 340,000 compounds, 1.5% hits; Q9HCT0; activity (Tm shift, normalised), % at 9.99 µM;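 active = mean Tm shift, scaled 0 neutral to 100 positive control, at about 1.3% or above, every replicate too, limit read from the data; inconclusive = no clear call, values can overlap the other calls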
Target sequence (Q9HCT0 whole entry, looked up): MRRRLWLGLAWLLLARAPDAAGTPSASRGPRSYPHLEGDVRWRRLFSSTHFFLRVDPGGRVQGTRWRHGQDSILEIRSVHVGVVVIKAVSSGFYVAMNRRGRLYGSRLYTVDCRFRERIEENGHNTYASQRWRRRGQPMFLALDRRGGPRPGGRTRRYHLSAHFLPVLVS
PDI turbidity = PDI (human) enzyme inhibition; AID 588391; inhibition, % at 10 µM; PDI insulin aggregation turbidity, A650, 90 min; 350,000 compounds, 0.052% hits; P07237;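 active = mean inhibition across replicates of 30% or more, whatever share of single replicates reach that level; inconclusive = mean inhibition below 30% while every single replicate reaches 30%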
MLL AF4-AF9 inh = inhibitors of human MLL-AF4/AF9 interaction; P42568; AlphaScreen, biotin-AF4 peptide binding to FLAG-AF9; inhibition, % at 10 µM; 350,000 compounds, 0.47% hits; AID 651704;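 active = every replicate reaching a set inhibition limit, whatever the replicate mean, cut at about 25% in these data; inconclusive = mean inhibition reaches that limit but some replicates miss it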;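 note: 0% = plate neutral control median and 100% = total signal loss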
Target sequence (P42568 whole entry, looked up): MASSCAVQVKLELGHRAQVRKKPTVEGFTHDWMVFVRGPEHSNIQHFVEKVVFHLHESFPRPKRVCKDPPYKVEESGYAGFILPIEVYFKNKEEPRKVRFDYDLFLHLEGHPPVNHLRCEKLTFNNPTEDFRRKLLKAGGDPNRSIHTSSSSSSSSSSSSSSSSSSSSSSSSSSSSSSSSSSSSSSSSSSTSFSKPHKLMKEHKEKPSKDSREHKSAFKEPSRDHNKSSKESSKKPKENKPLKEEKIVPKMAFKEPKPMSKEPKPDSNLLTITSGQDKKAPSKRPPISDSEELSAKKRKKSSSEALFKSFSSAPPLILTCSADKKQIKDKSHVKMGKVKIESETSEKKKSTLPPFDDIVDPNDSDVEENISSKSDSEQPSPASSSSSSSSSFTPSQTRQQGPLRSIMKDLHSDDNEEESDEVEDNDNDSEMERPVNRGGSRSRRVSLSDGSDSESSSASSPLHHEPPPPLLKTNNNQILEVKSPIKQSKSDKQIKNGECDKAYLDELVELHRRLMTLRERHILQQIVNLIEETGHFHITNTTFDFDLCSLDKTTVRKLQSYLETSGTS
FN deposition inh = fibronectin deposition inhibition. 350,000 compounds, 0.086% hits. AH1F fibroblasts, Alexa488-fibronectin deposition fluorescence, overnight. AID 743247. inhibition, % at 12.6 µM;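 active = mean inhibition across replicates of 30% or more, regardless of how many single replicates reach that level; inconclusive = mean under 30% yet at least half of replicates reach 30%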;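 note: positive control wells lacked labelled fibronectin entirely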
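Material: AH1F fibroblast monolayer depositing Alexa488-labelled fibronectin into matrix | Input: 10000 AH1F cells/well | Medium: DMEM plus 2% serum, read in PBS | Reagent: Alexa488-fibronectin, 24 nM final in well | Compound dosing: One dose per compound, pinned | Schedule: 1 h adhesion, overnight exposure | Measured by: Fluorescence at 485 nm excitation, 525 nm emission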
* marks the source's active call; other numbers are inactive results; ? = inconclusive; · = no result shown; ! = not active in a repeat.

SMILES | ARNT TACC3 PPI | ERp5 inh | FGF22 binding | PDI turbidity | MLL AF4-AF9 inh | FN deposition inh
CNC1=C(N(C(C)=O)c2ccc(Br)cc2)C(=O)c2ccccc2C1=O | 45.8* | · | · | -15.9 | · | 19.2
O=C(Nc1ccc2c(c1)OCO2)c1ccc(S(=O)(=O)N2CCCC2)cc1 | 0.1 | 1.8 | 44.9* | -3.8 | 1.1 | -10.9
Cc1cc2c(=Cc3ccc(N(C)C)cc3)c3ccccc3n2[n+]1C | 33.0 | -7.4 | -0.3 | -3.8 | 29.9* | -25.9
CSc1ccc2c(c1)N(CCC1CCCCN1C)c1ccccc1S2 (centres undefined) | 57.7*! | 2.2 | -0.1 | 3.3 | 38.5* | -1.0
Cc1noc(C)c1S(=O)(=O)Nc1cccc2c1O[C@@H](CN(C)Cc1ccc(Cl)c(Cl)c1)[C@@H](C)CN([C@@H](C)CO)C2=O | 1.6 | 1.9 | -0.6 | · | 2.5 | ·
CC(=O)/C=C1/C(=O)Nc2ccccc21 | -20.1 | -4.3 | 43.7* | -1.2 | 0.3 | -7.6
COCC#Cc1cnc2c(c1)C(=O)N([C@@H](C)CO)C[C@@H](C)[C@@H](CN(C)C(=O)c1cnccn1)O2 | 3.6 | -0.8 | 0.0 | · | -4.3 | ·
CC(=O)Nc1ccc(S(=O)(=O)NC2=C(N3CCN(Cc4ccccc4)CC3)C(=O)c3ccccc3C2=O)cc1 | 26.2 | 3.1 | -0.7 | -15.5 | 40.6* | -2.1
Cc1sc(NC(=O)c2ccco2)c(C(Nc2ccccn2)c2ccccc2)c1C (centres undefined) | -38.1 | · | · | 4.0 | · | 2.7
CCCCn1nc2cc(C(=O)NCc3cc(C(F)(F)F)cc(C(F)(F)F)c3)ccc2c1OCC | -11.3 | -10.6 | 44.2* | -24.3 | -2.1 | 1.4
Cc1ccc(S(=O)(=O)c2ccc(Oc3cccc(C)c3)cc2)cc1 | -3.0 | · | · | 31.6* | · | 4.2
O=C(C[C@@H]1C[C@H]2c3cc(NC(=O)C4CCC4)ccc3O[C@H]2[C@@H](CO)O1)NCc1cccnc1 | · | -10.1 | 0.0 | · | -14.7 | 2.9
Cc1cc(-c2nnc(SCC(=O)c3ccc(Cl)cc3)o2)no1 | 0.0 | -1.2 | 43.9* | -5.1 | -1.5 | -0.4
O=C(N/N=C/c1ccccc1C(=O)O)C(=O)N1CCCCC1 | 2.4 | -2.7 | 0.0 | -0.4 | -0.8 | -6.0
O=C(C[C@H]1C[C@@H]2c3cc(NC(=O)NC4CCCC4)ccc3O[C@@H]2[C@H](CO)O1)NCc1ccc(Cl)cc1 | -5.0 | · | 0.1 | · | -1.1 | -8.3
CCN(CC)c1ccc(C(NC(=O)C(C)C)c2ccc3cccnc3c2O)cc1 (centres undefined) | · | 1.6 | -1.0 | -14.3 | 29.5* | 16.4
CCC(=O)N1CC2(CCN(Cc3ccc(Cl)cc3)CC2)c2c([nH]c3cc(OC)ccc23)[C@H]1CO | · | · | · | · | 32.2* | ·
O=C1c2cccc3c(N4CCCCC4)ccc(c23)C(=O)N1c1cccc(O)c1 | -12.4 | 1.9 | 43.7* | 19.5 | -3.1 | -7.1
COC(=O)C[C@@H]1CC[C@H]2[C@@H](COc3ccc(NC(=O)c4cccc(Cl)c4)cc3C(=O)N2C)O1 | -5.3 | -1.5 | 0.1 | · | -0.5 | -10.2
CCCNC(=O)Nc1ccc2c(c1)C(=O)N(C)[C@@H]1CC[C@H](CC(=O)O)O[C@@H]1CO2 | -23.1 | · | 1.0 | · | · | -4.6
CC1=Nc2ccccc2/C1=C/c1c(N)n2c(S(=O)(=O)CC(C)C)nsc2nc1=O | 11.8 | 4.3 | 44.0* | 9.6 | 0.9 | -11.0
CC1(C)SC2C(C(=O)O)N=C(Cc3ccccc3)N2C1C(=O)O (centres undefined) | 70.6* | -1.3 | 0.2 | -3.5 | -5.9 | -4.4
C[C@@H]1CN([C@@H](C)CO)C(=O)c2cc(NC(=O)CCN3CCOCC3)ccc2O[C@@H]1CN(C)Cc1ccccc1 | 3.2 | 3.9 | 0.1 | · | -0.8 | ·
COc1ccc(NC(=O)c2nc(S(=O)(=O)Cc3cccc(C)c3)ncc2Cl)c(OC)c1 | -2.6 | 1.3 | 0.0 | -5.3 | -2.8 | 47.5*
CC(Sc1nc2ccccc2c(=O)n1CCCN1CCOCC1)C(=O)N1CCc2ccccc21 (centres undefined) | -15.1 | 2.6 | 43.6* | -3.6 | -4.1 | -3.2
SMILES | ARNT TACC3 PPI | ERp5 inh | FGF22 binding | PDI turbidity | MLL AF4-AF9 inh | FN deposition inh
O=C1c2ccccc2/C(=C\c2ccc(Br)s2)N1c1ccccc1 | · | -0.7 | 0.1 | -9.0 | 19.8 | 0.1
COc1nccnc1NS(=O)(=O)c1ccc(NC(=O)c2cccc(C)c2)cc1 | 1.4 | 5.3 | 43.4* | -0.1 | -1.1 | 0.9
CC(C)[C@@H](CO)NC(=O)[C@H]1[C@@H](c2ccccc2)N(c2ccccc2)O[C@@H]1C | · | 0.2 | -0.2 | · | -2.6 | ·
C[C@@H]1CCCCO[C@H](CN(C)C(=O)CCCN(C)C)[C@@H](C)CN([C@@H](C)CO)C(=O)c2cc(N(C)C)ccc2O1 | 18.2 | 1.2 | -1.4 | · | -2.0 | ·
Cn1c(CN2CCN(C(=O)c3ccccc3)CC2)nc2cc([N+](=O)[O-])ccc21 | · | -1.3 | -0.1 | 1.3 | -0.3 | ·
CNC[C@H]1OCCCC[C@H](C)Oc2ccc(NS(=O)(=O)c3ccc(C)cc3)cc2C(=O)N([C@@H](C)CO)C[C@@H]1C | · | -5.0 | -0.4 | · | -3.2 | 3.6
CN(Cc1ccc(Br)cc1)C(=O)CCN1C(=O)c2cccc([N+](=O)[O-])c2C1=O | -3.8 | 4.4 | -0.3 | -4.4 | -5.5 | 4.4
CO[C@H]1CN(C)C(=O)c2ccc(NS(=O)(=O)c3ccc(-c4ccccc4)cc3)cc2OC[C@@H](C)NC[C@H]1C | 0.1 | 6.1 | -0.3 | · | -0.6 | 1.4
Cc1ccc(S(=O)(=O)c2ccc(C)cc2)cc1 | -3.1 | 6.1 | 0.3 | -3.4 | -1.5 | ·
Cc1ccc(NC(=O)C2CCCN(S(=O)(=O)c3cccnc3)C2)cc1C (centres undefined) | -4.1 | -1.3 | -0.1 | -2.5 | 0.2 | 6.5
CCCCCCN1C[C@@H](O)[C@H](n2cc(C3CC3)nn2)C[C@@H]1c1ccc(C)cc1 | · | -0.8 | -0.1 | 2.8 | -1.5 | -2.2
CNc1ccc(C2(O)C(=O)c3ccccc3C2=O)cc1 | · | -1.5 | 43.0* | 10.6 | -0.4 | 1.4
CC(=O)NC(Cc1c[nH]c2ccccc12)C(=O)OCC(=O)N1CCN(S(=O)(=O)c2ccc(Cl)cc2)CC1 (centres undefined) | 4.0 | -8.5 | -0.2 | 31.6* | -20.2 | -2.8
CCN=c1scc(C)n1/N=C/c1ccc(O)c(O)c1O | 79.5* | · | · | -5.2 | · | 6.4
O=C(NNc1ccccc1)c1ccc(Cl)c(Cl)c1 | -5.4 | 6.2 | 43.2* | -31.0 | 1.6 | -0.5
O=C(Nc1nc(-c2nc3ccccc3s2)cs1)C1CC1 | -7.7 | 1.3 | 0.0 | -5.1 | -5.3 | 6.0
C[C@H](CO)N1C[C@H](C)[C@H](CN(C)C(=O)c2ccncc2)OCCCC[C@H](C)Oc2ccc(NC(=O)CCCCCC(=O)Nc3ccccc3N)cc2C1=O | 0.1 | 0.1 | 0.1 | · | 9.8 | ·
COc1cccc(NC(=O)N[C@@H]2C=C[C@@H](CC(=O)Nc3ccccc3)O[C@@H]2CO)c1 | · | 3.2 | · | · | -5.0 | 0.7
C[C@@H]1CCCCO[C@@H](CN(C)CC2CCCCC2)[C@H](C)CN([C@H](C)CO)C(=O)c2cc(NC(=O)Nc3cccc4ccccc34)ccc2O1 | 18.2 | -0.9 | 1.3* | · | 15.6 | ·
Cc1ccc(S(=O)(=O)NCCCC(=O)N2CCC(C)CC2)cc1 | -4.0 | 0.0 | -0.1 | 2.2 | 2.3 | -3.4
